A word on the pIC50: it is −log10 of the IC50, conventionally taken in molar units. As usually defined, the inhibition is the relative decrease from the control value, in per cent.

Series [1] deals with T1, Toll-like receptor 4 (Homo sapiens, UniProt O00206). The experiment in a line: Antagonist activity at human TLR4 expressed in HEK blue cells coexpressing MD-2/CD14 assessed as inhibition of LPS-induced NF-kappaB activation-mediated SEAP production after 24 hrs. The format is cell-based. To be noted: for pIC50: read-out: IC50. Put shortly:
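HEK293 cells stably carrying human TLR4, MD-2, CD14 and an NF-κB-inducible SEAP reporter were seeded at 4×10^4/well, grown 24 h, then switched to unsupplemented DMEM. Cells were treated with 20 ng/mL LPS plus compound (1.56–100 µM; from 10 mM DMSO stocks) for 24 h. Supernatant SEAP was read with QUANTI-Blue at OD620 after 15–30 min at 37°C. Two independent experiments in triplicate.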

For series [2], the system named is HCN2 channel. The experiment in a line: Inhibition of HCN2 (unknown origin) expressed in COS7 cells assessed as amplitude of inward current (I/I0 ratio) at 10 uM at -40 mV holding potential by pach clamp electrophysiology assay. The settings on record: Homo sapiens.
The test system of series [3] is HCN4 channel. The series can be described thus: Inhibition of HCN4 (unknown origin) expressed in COS7 cells assessed as amplitude of inward current (I/I0 ratio) at 10 uM at -40 mV holding potential by pach clamp electrophysiology assay. To be noted: Homo sapiens.
For series [4], the target named is T2, Toll-like receptor 4 (Mus musculus) (UniProt Q9QUK6).
T2 sequence (whole entry): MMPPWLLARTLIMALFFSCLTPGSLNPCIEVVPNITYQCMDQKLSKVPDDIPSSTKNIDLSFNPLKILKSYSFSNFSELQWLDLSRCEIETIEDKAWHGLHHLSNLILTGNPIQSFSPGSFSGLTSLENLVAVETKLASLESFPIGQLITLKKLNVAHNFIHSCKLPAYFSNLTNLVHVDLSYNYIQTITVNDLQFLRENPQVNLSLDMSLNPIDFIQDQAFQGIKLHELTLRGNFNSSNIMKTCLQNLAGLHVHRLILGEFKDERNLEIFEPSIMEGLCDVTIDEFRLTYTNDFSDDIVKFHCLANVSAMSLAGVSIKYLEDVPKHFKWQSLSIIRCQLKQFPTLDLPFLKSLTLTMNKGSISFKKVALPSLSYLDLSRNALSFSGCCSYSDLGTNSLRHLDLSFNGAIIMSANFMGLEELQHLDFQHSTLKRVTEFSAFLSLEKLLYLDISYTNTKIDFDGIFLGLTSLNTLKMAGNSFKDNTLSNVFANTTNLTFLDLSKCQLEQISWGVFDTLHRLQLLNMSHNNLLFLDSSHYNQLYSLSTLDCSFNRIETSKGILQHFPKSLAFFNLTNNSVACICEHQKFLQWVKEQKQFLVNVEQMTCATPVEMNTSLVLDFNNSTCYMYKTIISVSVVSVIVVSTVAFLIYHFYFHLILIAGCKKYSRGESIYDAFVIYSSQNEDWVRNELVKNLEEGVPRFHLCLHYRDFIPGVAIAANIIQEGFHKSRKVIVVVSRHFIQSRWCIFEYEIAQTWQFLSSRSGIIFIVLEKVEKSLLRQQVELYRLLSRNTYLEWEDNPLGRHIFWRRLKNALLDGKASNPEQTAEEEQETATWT
The series can be described thus: Antagonist activity at TLR4 in mouse RAW264.7 cells assessed as inhibition of LPS-induced NO production after 24 hrs by Griess assay. The format is cell-based. The procedure, abridged:
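RAW264.7 or BV-2 cells were seeded at 50,000/well in DMEM + 10% FBS with penicillin/streptomycin and pre-incubated 24 h at 37°C, 5% CO2. Medium was replaced with unsupplemented DMEM. Cells were treated with 40 ng/mL LPS plus graded compound for 24 h. Supernatant nitrite was read by Griess reaction (sulfanilic acid/phosphoric acid, then naphthylethylenediamine, 10 min each) against a nitrite standard.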
On the technique in general: Griess reagent forms a coloured azo dye with nitrite.

In series [5] the target is T1, Toll-like receptor 4. The experiment in a line: Antagonist activity at TLR4 in human PBMC assessed as inhibition of LPS-induced TNFalpha production at 20 uM after 24 hrs by ELISA relative to control. The format is cell-based. Put shortly:
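Human PBMC at 1×10^6 cells/well in RPMI 1640 were given compound with or without 10 ng/mL LPS for 24 h at 37°C, 5% CO2. Supernatants were frozen at −80°C, then TNF-α was quantified by sandwich ELISA against a recombinant human standard. Each sample was run in triplicate; three independent experiments, mean ± SD.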
On the technique in general: ELISA stands for enzyme-linked immunosorbent assay.

Series [6] is described as follows: Cytotoxicity against human HEK-Blue cells assessed as decrease in cell viability up to 100 uM after 24 hrs by CCK-8 assay. The format is cell-based. Put shortly:
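HEK-Blue hTLR4 cells were incubated with 40 ng/mL LPS and compound (0–100 µM) for 24 h. Viability was measured by CCK-8 absorbance at 450 nm.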

For series [7], the target named is T1, Toll-like receptor 4. The experiment in a line: Antagonist activity at human TLR4 expressed in HEK blue cell lysates assessed as inhibition of LPS-induced TLR4 protein expression after 24 hrs by Western blot method. Put shortly:
(§1)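 HEK-Blue hTLR4 cells at 1×10^6/well were grown 24 h in DMEM + 10% FBS, then switched to unsupplemented DMEM. Cells were treated with 40 ng/mL LPS and compound (0–20 µM) for 24 h, then lysed on ice. Protein was measured by BCA, run on 10% SDS-PAGE and blotted to PVDF. Blots were probed with anti-TLR4 (overnight, 4°C) with ECL detection; GAPDH served as loading control.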

Series [8] deals with T1, Toll-like receptor 4. The experiment in a line: Antagonist activity at human TLR4 expressed in HEK blue cell lysates assessed as inhibition of LPS-induced TLR4 protein expression at 10 uM after 24 hrs by Western blot method relative to control. Put shortly:
as §1
A general note: A western blot detects proteins with antibodies after separation by electrophoresis.

The target of series [9] is Toll-like receptor 4 (Mus musculus) (UniProt Q9QUK6). The series can be described thus: Antagonist activity at TLR4 in mouse BV2 cells assessed as inhibition of LPS-induced NO production after 24 hrs by Griess assay.
The test system of series [10] is HCN2 channel. The experiment in a line: Inhibition of HCN2 (unknown origin) expressed in COS7 cells assessed as change in half activation potential at 10 uM at -40 mV holding potential by pach clamp electrophysiology assay. The settings on record: Homo sapiens.
Series [11] relates to HCN4 channel. The series can be described thus: Inhibition of HCN4 (unknown origin) expressed in COS7 cells assessed as change in half activation potential at 10 uM at -40 mV holding potential by pach clamp electrophysiology assay. The settings on record: Homo sapiens.
Series [12] concerns HCN2 channel. The series can be described thus: Inhibition of HCN2 (unknown origin) expressed in COS7 cells assessed as Tdeact time at 10 uM at -40 mV holding potential measured at +50 mV by pach clamp electrophysiology assay (reference value: 66 +/- 4.2 milliseconds). The settings on record: Homo sapiens.
The test system of series [13] is HCN2 channel. The experiment in a line: Inhibition of HCN2 (unknown origin) expressed in COS7 cells assessed as Tact time at 10 uM at -40 mV holding potential measured at -120 mV by pach clamp electrophysiology assay (reference value: 242.9 +/- 24 milliseconds). To be noted: Homo sapiens.
For series [14], the system named is HCN4 channel. The series can be described thus: Inhibition of HCN4 (unknown origin) expressed in COS7 cells assessed as Tdeact time at 10 uM at -40 mV holding potential measured at +50 mV by pach clamp electrophysiology assay (reference value: 92.9 +/- 9.5 milliseconds). To be noted: Homo sapiens.
Series [15] deals with HCN4 channel. The series can be described thus: Inhibition of HCN4 (unknown origin) expressed in COS7 cells assessed as Tact time at 10 uM at -40 mV holding potential measured at -120 mV by pach clamp electrophysiology assay (reference value: 780.9 +/- 59.2 milliseconds). The settings on record: Homo sapiens.

Each structure is given as a SMILES string. pIC50: −log10 of the molar value.

T1 sequence (O00206 whole entry): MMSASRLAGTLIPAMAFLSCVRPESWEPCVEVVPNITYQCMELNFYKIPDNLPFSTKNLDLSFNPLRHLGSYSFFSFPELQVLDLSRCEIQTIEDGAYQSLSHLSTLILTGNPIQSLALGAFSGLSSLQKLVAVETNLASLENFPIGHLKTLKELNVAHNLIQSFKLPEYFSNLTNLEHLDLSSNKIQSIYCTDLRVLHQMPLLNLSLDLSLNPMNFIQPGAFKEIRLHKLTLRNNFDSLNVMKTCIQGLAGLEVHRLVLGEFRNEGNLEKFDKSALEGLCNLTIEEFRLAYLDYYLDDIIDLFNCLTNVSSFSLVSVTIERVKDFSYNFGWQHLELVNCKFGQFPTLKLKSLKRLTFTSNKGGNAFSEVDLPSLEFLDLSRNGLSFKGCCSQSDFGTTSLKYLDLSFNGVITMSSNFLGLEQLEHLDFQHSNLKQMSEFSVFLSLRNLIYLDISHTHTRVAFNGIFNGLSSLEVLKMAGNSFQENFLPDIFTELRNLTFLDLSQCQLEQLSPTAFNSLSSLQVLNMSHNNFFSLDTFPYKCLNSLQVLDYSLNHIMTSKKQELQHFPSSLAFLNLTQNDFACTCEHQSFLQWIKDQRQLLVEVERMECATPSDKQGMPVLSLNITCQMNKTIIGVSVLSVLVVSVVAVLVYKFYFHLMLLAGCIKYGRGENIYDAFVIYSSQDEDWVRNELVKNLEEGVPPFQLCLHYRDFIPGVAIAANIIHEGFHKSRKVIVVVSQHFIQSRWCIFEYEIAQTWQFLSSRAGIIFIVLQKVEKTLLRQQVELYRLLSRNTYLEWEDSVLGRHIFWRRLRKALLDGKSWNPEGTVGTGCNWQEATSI

Turning to `Cc1nn(Cc2ccccc2)c(C)c1CN(C)CC(O)COc1cccc2[nH]c3ccccc3c12` (stereo not given), at Toll-like receptor 4 [1], the pIC50 is 4.50. `CCOc1ccc(OCC(O)CN(C)Cc2c(C)nn(Cc3ccccc3Cl)c2C)cc1` (stereo not given): the pIC50 on Toll-like receptor 4 [1] is 4.47. Also, the Ratio in the series on HCN2 channel [2] worked out at 0.73; in the series on HCN4 channel [3] it was 0.75.

For the compound `CCCc1ccc(OCCC(O)CN(C)Cc2c(C)nn(Cc3ccccc3Cl)c2C)cc1` (stereo not given), on Toll-like receptor 4 [1], the pIC50 is 4.61. As for `CCOc1ccc(OCC(O)CNCCOc2ccccc2OC)cc1` (stereo not given), the IC50 entry on Toll-like receptor 4 [1] is recorded as “Not Active”.

For the compound `Cc1nn(Cc2ccccc2F)c(C)c1CN(C)CC(O)COc1cccc2[nH]c3ccccc3c12` (stereo not given), at Toll-like receptor 4 [1], the pIC50 was 4.46.

In the case of `Cc1ccc(OCCC(O)CN(C)Cc2c(C)nn(Cc3ccccc3Cl)c2C)cc1` (stereo not given), at Toll-like receptor 4 [1], the pIC50 was 4.29.

Consider `OC(CNc1ccc2c(c1)-c1ccccc1C2)COc1cccc2[nH]c3ccccc3c12` (stereo not given), for which the pIC50 at Toll-like receptor 4 [1] is 4.91. For `CCOc1ccc(OCCC(O)CN(C)Cc2c(C)nn(Cc3ccc(Cl)cc3)c2C)cc1` (stereo not given), the pIC50 on Toll-like receptor 4 [1] is 4.59.

Consider `Cc1nn(Cc2ccccc2Cl)cc1CN(C)CC(O)COc1cccc2[nH]c3ccccc3c12` (stereo not given), for which the IC50 result at Toll-like receptor 4 [1] is “Not Active”. As for `OC(CNc1ccc(F)cc1)COc1cccc2[nH]c3ccccc3c12` (stereo not given), the IC50 result at Toll-like receptor 4 [1] is listed as “Not Active”. Moreover, the Ratio in the series on HCN2 channel [2] came to 1; with HCN4 channel [3] it was 0.82. Consider `Cc1nn(Cc2ccccc2Cl)c(C)c1CN(C)CC(O)CCOc1cccc2[nH]c3ccccc3c12` (stereo not given), for which the pIC50 at Toll-like receptor 4 [1] is 4.82. Turning to `Cc1nn(Cc2ccc(Cl)cc2)c(C)c1CN(C)CC(O)COc1cccc2[nH]c3ccccc3c12` (stereo not given), on Toll-like receptor 4 [1], the pIC50 was 4.87. Take `CCOc1ccc(OCCC(O)CN(C)Cc2c(C)nn(Cc3ccccc3F)c2C)cc1` (stereo not given): the IC50 result at Toll-like receptor 4 [1] is on record as “Not Active”. In the case of `Cc1nn(Cc2ccccc2Cl)c(C)c1CN(C)CC(O)CCOc1ccc(C(C)(C)C)cc1` (stereo not given), the pIC50 at Toll-like receptor 4 [1] is 4.78. Consider `CCOc1ccc(OCCC(O)CN(C)Cc2c(C)nn(Cc3ccccc3Cl)c2C)cc1` (stereo not given), for which the IC50 result at Toll-like receptor 4 [1] is reported as “Not Active”.

As to `CCOc1ccc(OCCC(O)CN(C)Cc2c(C)nn(Cc3ccccc3C)c2C)cc1` (stereo not given), on Toll-like receptor 4 [1], the pIC50 is 4.26.

In the case of `COc1ccccc1OCCNCC(O)CCOc1cccc2[nH]c3ccccc3c12` (stereo not given), the pIC50 on Toll-like receptor 4 [1] is 4.49.

`Cc1nn(Cc2ccccc2Cl)c(C)c1CN(C)CC(O)CCOc1ccc(F)cc1` (stereo not given): the pIC50 on Toll-like receptor 4 [1] was 4.26. Same read-out and setting: the same measure for `OC(CNc1ccc(-c2ccccc2)cc1)COc1cccc2[nH]c3ccccc3c12` (stereo not given): 4.66; for `O=C(c1ccccc1)c1cc(Cl)ccc1NCC(O)COc1cccc2[nH]c3ccccc3c12` (stereo not given): 4.68. `OC(CNc1ccc2ccccc2c1)COc1cccc2[nH]c3ccccc3c12` (stereo not given): the pIC50 at Toll-like receptor 4 [1] is 4.54. For the compound `C/N=C/c1cn(CC(O)COc2cccc3[nH]c4ccccc4c23)cn1` (stereo not given), on Toll-like receptor 4 [1], the IC50 entry is given as “Not Active”.

For `CCOc1ccc(OCCC(O)CNCCOc2ccccc2OC)cc1` (stereo not given), the IC50 entry on Toll-like receptor 4 [1] was “Not Active”. For `Cc1nn(Cc2ccccc2Cl)c(C)c1CN(C)CC(O)COc1cccc2[nH]c3ccccc3c12` (stereo not given), on Toll-like receptor 4 [1], the pIC50 is 4.90. Also, the inhibition result in series [4] was “Dose-dependent effect”; at Toll-like receptor 4 [5], 80%; at Toll-like receptor 4 [7], “Dose-dependent effect”; on Toll-like receptor 4 [8], over 90%; in series [9], “Dose-dependent effect”. Also, the Activity entry in series [6] is given as “Non-Toxic”. Besides, the V1/2 is -21.4 mV in the series with HCN2 channel [10] and -28.8 mV with HCN4 channel [11]. The Ratio with HCN2 channel [2] is 0.7; in the series on HCN4 channel [3], 0.5. Further, the TIME with HCN2 channel [12] was 1.47e-05 h; in the series with HCN2 channel [13], 0.000248 h; in the series on HCN4 channel [14] it was 2.22e-05 h; in the series with HCN4 channel [15] it was 0.000597 h. In the case of `COc1ccccc1OCCNCC(O)COc1cccc2[nH]c3ccccc3c12` (stereo not given) [CARVEDILOL], the pIC50 at Toll-like receptor 4 [1] was 4.48. `O=C1c2ccccc2C(=O)c2cc(NCC(O)COc3cccc4[nH]c5ccccc5c34)ccc21` (stereo not given): the IC50 entry at Toll-like receptor 4 [1] was “Not Active”.

Consider `CCc1ccc(OCCC(O)CN(C)Cc2c(C)nn(Cc3ccccc3Cl)c2C)cc1` (stereo not given), for which the pIC50 on Toll-like receptor 4 [1] is 4.58.

The values above are taken from ChEMBL document CHEMBL4152275, “Discovery of novel small molecule TLR4 inhibitors as potent anti-inflammatory agents” (Eur J Med Chem, 2018).
